Results published in ChEMBL document CHEMBL1806480, “New condensed pyrroles of potential biological interest syntheses and structure-activity relationship studies” (2011).
Values after ≈ are worked out from the molar mass of the structure shown. Active and inactive are the calls of the source. The rule behind the calls is not given here.

Columns and labels:
Bacillus subtilis [1] = assay: Antimicrobial activity against Bacillus subtilis ATCC 6633 after 24 hrs by microdilution technique; type: functional; settings: for MIC: ATCC 6633, 24 h
How it was run: (§1)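 MIC by microdilution per NCCLS 1997 guidelines. Bacteria were subcultured overnight on Mueller-Hinton agar at 37 °C and passaged at least twice. Compounds were serially two-fold diluted in DMSO from 1024 to 16, mixed with nutrient agar, and inoculated. Incubation was 37 °C in a humid chamber for 24 h. MIC = lowest concentration completely inhibiting macroscopic growth. DMSO, organism-only and medium-only wells served as controls.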

Rattus norvegicus [2] = assay: Antiinflammatory activity in male Sprague-Dawley rats assessed as inhibition of carrageenan-induced rat paw edema dosed subcutaneously equimolar to 70 mg/kg, sc ibuprofen administered 1 hr before carrageenan challenge measured 4 hrs post carrageenan challenge relative to control; type: functional; settings: route subcutaneous
How it was run: (§2)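 Male Sprague-Dawley rats, 150–170 g, 5 per group. Compounds were given subcutaneously in DMSO at doses equimolar to the reference. One hour later, 0.1 mL of 1% carrageenan was injected subplantar into the right hind paw. Right-minus-left paw volume was read by water plethysmometer at 1, 2, 3 and 4 h. %inhibition = (1 − swelling treated/swelling control) × 100. Controls received DMSO s.c. Mean ± SE reported.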

Rattus norvegicus [3] = assay: Antiinflammatory activity in male Sprague-Dawley rats assessed as inhibition of carrageenan-induced rat paw edema dosed subcutaneously equimolar to 70 mg/kg, sc ibuprofen administered 1 hr before carrageenan challenge measured 2 hrs post carrageenan challenge relative to control; type: functional; settings: route subcutaneous; how it was run: as §2
Rattus norvegicus [4] = assay: Antiinflammatory activity in male Sprague-Dawley rats assessed as inhibition of carrageenan-induced rat paw edema dosed subcutaneously equimolar to 70 mg/kg, sc ibuprofen administered 1 hr before carrageenan challenge measured 3 hrs post carrageenan challenge relative to control; type: functional; settings: route subcutaneous; how it was run: as §2
Rattus norvegicus [5] = assay: Antiinflammatory activity in male Sprague-Dawley rat assessed as inhibition of carrageenan-induced rat paw edema dosed subcutaneously equimolar to 70 mg/kg, sc ibuprofen administered 1 hr before carrageenan challenge measured 1 hr post carrageenan challenge relative to control; type: functional; settings: route subcutaneous; how it was run: as §2
Candida albicans = assay: Antimicrobial activity against Candida albicans ATCC 10231 at 20 to 30 ug/ml after 24 hrs by disk diffusion method; type: functional, organism-based
How it was run: (§3)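 Disc diffusion per Bauer et al. Inhibition zones were recorded. DMSO served as the solvent control. Amoxicillin and fluconazole served as reference agents.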

Escherichia coli [6] = assay: Antimicrobial activity against Escherichia coli ATCC 25922 at 20 to 30 ug/ml after 24 hrs by disk diffusion method; type: functional, organism-based; how it was run: as §3
Mycolicibacterium phlei = assay: Antimicrobial activity against Mycobacterium phlei ATCC 10142 at 20 to 30 ug/ml after 24 hrs by disk diffusion method; type: functional, organism-based
Staphylococcus aureus [7] = assay: Antimicrobial activity against Staphylococcus aureus ATCC 29213 at 20 to 30 ug/ml after 24 hrs by disk diffusion method; type: functional, organism-based; how it was run: as §3
Pseudomonas aeruginosa [8] = assay: Antimicrobial activity against Pseudomonas aeruginosa ATCC […] at 20 to 30 ug/ml after 24 hrs by disk diffusion method; type: functional, organism-based; how it was run: as §3
Bacillus subtilis [9] = assay: Antimicrobial activity against Bacillus subtilis ATCC 6633 at 20 to 30 ug/ml after 24 hrs by disk diffusion method; type: functional, organism-based; how it was run: as §3
Staphylococcus aureus [10] = assay: Antimicrobial activity against Staphylococcus aureus ATCC 29213 after 24 hrs by microdilution technique; type: functional; settings: ATCC 29213, 24 h; how it was run: as §1
Escherichia coli [11] = assay: Antimicrobial activity against Escherichia coli ATCC 25922 after 24 hrs by microdilution technique; type: functional; settings: ATCC 25922, 24 h
How it was run: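 MIC by two-fold serial microdilution on Mueller-Hinton agar per NCCLS 1997. Compounds were dissolved in DMSO at 1024, 512, 256, 128, 64, 32 and 16 […] and mixed with sterile nutrient agar, then inoculated with bacteria subcultured overnight at 37 °C on MHA (passaged at least twice). Incubation was 37 °C in a humid chamber and endpoints were read at 24 h. MIC is the lowest concentration completely inhibiting macroscopic growth. DMSO, organism-only and medium-only wells served as controls.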

Pseudomonas aeruginosa [12] = assay: Antimicrobial activity against Pseudomonas aeruginosa ATCC […] after 24 hrs by microdilution technique; type: functional; how it was run: as §1

MIC (Bacillus subtilis [1])	Compound	Activity (Bacillus subtilis [1])	inhibition in vivo (Rattus norvegicus [2])	inhibition in vivo (Rattus norvegicus [3])	inhibition in vivo (Rattus norvegicus [4])	inhibition in vivo (Rattus norvegicus [5])	Activity (Candida albicans)	Activity (Escherichia coli [6])	Activity (Mycolicibacterium phlei)	Activity (Staphylococcus aureus [7])	Activity (Pseudomonas aeruginosa [8])	Activity (Bacillus subtilis [9])	inhibition in vivo at 70 mg/kg (Rattus norvegicus [3]; dose equimolar to 70 mg/kg ibuprofen)	MIC (Staphylococcus aureus [10])	MIC (Escherichia coli [11])	MIC (Pseudomonas aeruginosa [12])
–	Cc1nc2c(c(-c3ccccc3)c(-c3ccccc3)n2-c2c(C)c(=O)n(-c3ccccc3)n2C)c(=O)[nH]1	Active	27.6%	5.37%	13.2%	2.16%	–	–	–	–	–	–	–	–	–	–
512 µg/mL (≈ 1150 µM)	Cc1c(-n2c(N)c(C#N)c(-c3ccccc3)c2-c2ccccc2)n(C)n(-c2ccccc2)c1=O	–	64.7%	36.5%	62.6%	9.5%	–	–	–	–	–	–	–	–	–	–
–	Cc1c(-n2c(-c3ccccc3)c(-c3ccccc3)c3c(Cl)ncnc32)n(C)n(-c2ccccc2)c1=O	–	–	–	–	–	inactive	inactive	inactive	inactive	inactive	inactive	–	–	–	–
–	Cc1c(-n2c(-c3ccccc3)c(-c3ccccc3)c3c(Nc4ccccc4)ncnc32)n(C)n(-c2ccccc2)c1=O	–	27.9%	5.11%	13%	1.99%	–	–	–	–	–	–	–	–	–	–
–	Cc1c(-n2c(-c3ccccc3)c(-c3ccccc3)c3c2ncn2nnnc32)n(C)n(-c2ccccc2)c1=O	–	–	–	–	–	inactive	inactive	inactive	inactive	inactive	inactive	–	–	–	–
–	Cc1c(-n2c(-c3ccccc3)c(-c3ccccc3)c3c(NN)ncnc32)n(C)n(-c2ccccc2)c1=O	–	54%	46.1%	65.1%	43.7%	–	–	–	–	–	–	–	–	–	–
–	Cc1c(-n2c(-c3ccccc3)c(-c3ccccc3)c3c2ncn2ncnc32)n(C)n(-c2ccccc2)c1=O	–	28.7%	4.92%	9.9%	1.73%	–	–	–	–	–	–	–	–	–	–
–	CC(C)Cc1ccc(C(C)C(=O)O)cc1 (stereo not drawn) [IBUPROFEN]	–	69.5%	–	60.7%	6.08%	–	–	–	–	–	–	45%	–	–	–
–	Cc1c(-n2c(-c3ccccc3)c(-c3ccccc3)c3c(=S)[nH]cnc32)n(C)n(-c2ccccc2)c1=O	–	64.3%	0%	73.3%	0%	inactive	inactive	inactive	inactive	inactive	inactive	–	–	–	–
–	CCO/C=N/c1c(C#N)c(-c2ccccc2)c(-c2ccccc2)n1-c1c(C)c(=O)n(-c2ccccc2)n1C	–	–	–	–	–	inactive	inactive	inactive	inactive	inactive	inactive	–	–	–	–
512 µg/mL (≈ 1080 µM)	Cc1c(-n2c(-c3ccccc3)c(-c3ccccc3)c3c(=N)[nH]cnc32)n(C)n(-c2ccccc2)c1=O	–	27.5%	2.35%	11.4%	0.89%	–	–	–	–	–	–	–	–	–	–
–	Cc1c(-n2c(N)c(C(N)=O)c(-c3ccccc3)c2-c2ccccc2)n(C)n(-c2ccccc2)c1=O	–	62.5%	26.1%	47.8%	19.1%	inactive	inactive	inactive	inactive	inactive	inactive	–	–	–	–
–	Cc1c(-n2c(-c3ccccc3)c(-c3ccccc3)c3c(N/N=C/c4ccccc4)ncnc32)n(C)n(-c2ccccc2)c1=O	–	48.4%	59.6%	90.8%	47.8%	–	–	–	–	–	–	–	–	–	–
256 µg/mL (≈ 525 µM)	CC(=O)Nc1c(C#N)c(-c2ccccc2)c(-c2ccccc2)n1-c1c(C)c(=O)n(-c2ccccc2)n1C	–	46.4%	3.07%	66.5%	1.73%	–	–	–	–	–	–	–	256 µg/mL (≈ 525 µM)	–	–
256 µg/mL (≈ 541 µM)	Cc1c(-n2c(-c3ccccc3)c(-c3ccccc3)c3c(=O)[nH]cnc32)n(C)n(-c2ccccc2)c1=O	–	27.1%	60.6%	60%	63%	inactive	inactive	inactive	inactive	inactive	inactive	–	–	–	–
–	Cc1ccccc1Nc1ncnc2c1c(-c1ccccc1)c(-c1ccccc1)n2-c1c(C)c(=O)n(-c2ccccc2)n1C	–	28%	5.17%	13.3%	1.95%	–	–	–	–	–	–	–	–	–	–

Compound	MIC (Bacillus subtilis [1])	Activity (Bacillus subtilis [1])	inhibition in vivo (Rattus norvegicus [2])	inhibition in vivo (Rattus norvegicus [3])	inhibition in vivo (Rattus norvegicus [4])	inhibition in vivo (Rattus norvegicus [5])	Activity (Candida albicans)	Activity (Escherichia coli [6])	Activity (Mycolicibacterium phlei)	Activity (Staphylococcus aureus [7])	Activity (Pseudomonas aeruginosa [8])	Activity (Bacillus subtilis [9])	inhibition in vivo at 70 mg/kg (Rattus norvegicus [3]; dose equimolar to 70 mg/kg ibuprofen)	MIC (Staphylococcus aureus [10])	MIC (Escherichia coli [11])	MIC (Pseudomonas aeruginosa [12])
CC1(C)S[C@@H]2[C@H](NC(=O)[C@H](N)c3ccc(O)cc3)C(=O)N2[C@H]1C(=O)O [AMOXICILLIN]	64 µg/mL (≈ 175 µM)	–	–	–	–	–	–	–	–	–	–	–	–	1 µg/mL (≈ 2.74 µM)	256 µg/mL (≈ 701 µM)	64 µg/mL (≈ 175 µM)
